Laboratory results reported in ChEMBL document CHEMBL3352570, “ST7612AA1, a thioacetate-ω(γ-lactam carboxamide) derivative selected from a novel generation of oral HDAC inhibitors” (J Med Chem, 2014).
Active and inactive are the calls of the source. No cut-off for these calls is given here.

Legend:
Histone deacetylase [1] = assay: Inhibition of HDAC-mediated histone H4 deacetylation in human NCI-H460 cells after 3 hrs by Western blot analysis; assay type: cell-based
Summary of the method: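 NCI-H460 cells were plated the day before and treated 3 h across a dose range. Cells were washed with DPBS containing 5 mM NaB and lysed in HNB buffer with 1% NP-40. Histones were acid-extracted from nuclei with 0.4 equiv/L H2SO4 and precipitated with acetone. Blots were probed for acetyl-H4 against total H4. Read-out was ECL and densitometry after normalization; IC50 fitted; means of at least two experiments.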

[2] = Half life in human hepatocytes at 5 uM by LCMS/MS analysis; assay type: ADME, cell-based, Hepatocyte
Summary of the method: (§1)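 Incubation in human hepatocytes. […] Values are means of at least three experiments.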

Histone deacetylase [3] = assay: Inhibition of HDAC-mediated tubulin deacetylation in human NCI-H460 cells after 3 hrs by Western blot analysis; assay type: cell-based
Summary of the method: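 Cells (NCI-H460) were treated for 3 h with graded concentrations. The cytoplasmic fraction was collected after HNB/1% NP-40 lysis and centrifugation of nuclei at 2000g. This fraction was resolved by SDS-PAGE and probed for acetylated α-tubulin against α-tubulin and β-actin. Bands were detected by ECL and quantified by densitometry after normalization; IC50 fitted; means of at least two experiments.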

[4] = Cytotoxicity against human HCT116 cells after 24 hrs by SRB assay; assay type: functional, cell-based; conditions: HCT-116, 24 h
Summary of the method: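 HCT116 cells were cultured in McCoy's 5A with L-glutamine, 10% heat-inactivated FCS and 50 μg/mL gentamicin. After seeding at about 10% confluence and a 24 h recovery, they received drug for 24 h. Drug was washed out and cells were incubated 48 h more before SRB staining. IC50 is the 50% cell-number reduction versus vehicle, from fitted dose–response curves; means of at least two experiments.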

[5] = Antitumor activity against human HCT116 cells xenografted in athymic nude mouse assessed as tumor volume inhibition at 60 mg/kg, po qd for 5 days a week for 3 weeks; assay type: functional; conditions: HCT-116
Summary of the method: (§2)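 Female athymic nude mice, 5–6 weeks old, were inoculated sc in the right flank with 5 × 10⁶ exponentially growing tumor cells per 100 μL. Oral dosing once daily began 3 days after tumor injection, in Solutol HS15 diluted 1/20 in water. Tumor volume inhibition was calculated as TVI% = 100 − [(mean TV treated/mean TV control) × 100].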

Mus musculus [6] = assay: Toxicity in human HCT116 cells xenografted athymic nude mouse assessed as body weight loss at 60 mg/kg, po qd for 5 days a week for 3 weeks; assay type: organism-based, HCT-116; design: dose 60 mg/kg, route oral; conditions: in vivo
Summary of the method: (§3)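 Nude mice (female, athymic, 5–6 weeks) carried sc right-flank xenografts of 5 × 10⁶ cells per 100 μL. Oral treatment once daily started 3 days after inoculation.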

[7] = Efflux ratio of permeability from apical to basolateral side to basolateral to apical side of human Caco2 cells in presence of digoxin; assay type: ADME, cell-based; conditions: caco-2
Summary of the method: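 Caco-2 AB/BA flux ratio measured with digoxin coincubated with test and reference compounds. Means of at least three experiments.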

[8] = Efflux ratio of permeability from apical to basolateral side to basolateral to apical side of human Caco2 cells; assay type: ADME, cell-based; conditions: caco-2
Summary of the method: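 Caco-2 monolayers; the efflux ratio is flux in the apical-to-basolateral direction over flux in the basolateral-to-apical direction. Means of at least three experiments.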

Mus musculus [9] = assay: Toxicity in human A2780 cells xenografted athymic nude mouse assessed as body weight loss at 60 mg/kg, po qd for 5 days a week for 3 weeks; assay type: organism-based; design: dose 60 mg/kg, route oral; conditions: in vivo, in the assay text read “for 2 weeks” for “for 3 weeks”; summary of the method: as §3
[10] = Solubility of the compound in Solutol HS15
A2780 = assay: Antitumor activity against human A2780 cells xenografted in athymic nude mouse assessed as tumor volume inhibition at 60 mg/kg, po qd for 5 days a week for 3 weeks; assay type: functional; conditions: in the assay text read “for 2 weeks” for “for 3 weeks”; summary of the method: as §2
[11] = Intrinsic clearance in human hepatocytes assessed per million cells at 5 uM by LCMS/MS analysis; assay type: ADME, cell-based, Hepatocyte; conditions: read-out: CLH; summary of the method: as §1
NCI-H460 = assay: Cytotoxicity against human NCI-H460 cells after 24 hrs by SRB assay; assay type: functional, cell-based; conditions: NCI-H460, 24 h
Summary of the method: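 NCI-H460 cells were grown in RPMI-1640 with L-glutamine, 10% heat-inactivated FCS and 50 μg/mL gentamicin. Cells were seeded at about 10% confluence and allowed to recover for 24 h. They were exposed to varying concentrations for 24 h, washed, then cultured a further 48 h. Surviving cells were measured by SRB. IC50 is the 50% reduction in cell number versus vehicle, from dose–response curve fitting; means of at least three experiments.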

Mus musculus [12] = assay: Toxicity in human A2780 cells xenografted athymic nude mouse assessed as body weight loss at 100 mg/kg, po qd for 5 days a week for 2 weeks; assay type: organism-based; design: dose 100 mg/kg, route oral; conditions: in vivo; summary of the method: as §3
[13] = Stability of the compound in aqueous solution at pH 7.4 after 24 hrs; assay type: physicochemical; conditions: buffer, pH 7.4, 24 h
Summary of the method: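 Stability in aqueous solution at pH 7.4 over 24 h.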

[14] = Stability of the compound in aqueous solution at pH 1.2 after 3 hrs; conditions: buffer, pH 1.2, 3 h
Histone deacetylase 11 = molecular target: T1, Histone deacetylase 11 (Homo sapiens, UniProt Q96DB2); assay: Inhibition of HDAC11 (unknown origin) using fluorogenic tetrapeptide RHKK(Ac) substrate by fluorescence assay
T1 sequence (Q96DB2 whole entry): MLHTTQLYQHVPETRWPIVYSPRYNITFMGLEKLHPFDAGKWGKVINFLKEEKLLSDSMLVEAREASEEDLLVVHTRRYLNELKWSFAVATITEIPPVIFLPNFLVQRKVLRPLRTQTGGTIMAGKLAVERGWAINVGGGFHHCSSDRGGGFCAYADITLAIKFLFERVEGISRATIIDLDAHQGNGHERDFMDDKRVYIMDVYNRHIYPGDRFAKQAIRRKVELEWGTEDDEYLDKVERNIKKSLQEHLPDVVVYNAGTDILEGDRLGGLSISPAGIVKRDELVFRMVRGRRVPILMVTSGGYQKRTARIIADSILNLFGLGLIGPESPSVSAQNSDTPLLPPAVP

[15] = molecular target: T2, Protein deacetylase HDAC6 (Homo sapiens) (UniProt Q9UBN7); assay: Inhibition of HDAC6 (unknown origin) using fluorogenic tetrapeptide RHKK(Ac) substrate at <50 uM by fluorescence assay
T2 sequence (whole entry): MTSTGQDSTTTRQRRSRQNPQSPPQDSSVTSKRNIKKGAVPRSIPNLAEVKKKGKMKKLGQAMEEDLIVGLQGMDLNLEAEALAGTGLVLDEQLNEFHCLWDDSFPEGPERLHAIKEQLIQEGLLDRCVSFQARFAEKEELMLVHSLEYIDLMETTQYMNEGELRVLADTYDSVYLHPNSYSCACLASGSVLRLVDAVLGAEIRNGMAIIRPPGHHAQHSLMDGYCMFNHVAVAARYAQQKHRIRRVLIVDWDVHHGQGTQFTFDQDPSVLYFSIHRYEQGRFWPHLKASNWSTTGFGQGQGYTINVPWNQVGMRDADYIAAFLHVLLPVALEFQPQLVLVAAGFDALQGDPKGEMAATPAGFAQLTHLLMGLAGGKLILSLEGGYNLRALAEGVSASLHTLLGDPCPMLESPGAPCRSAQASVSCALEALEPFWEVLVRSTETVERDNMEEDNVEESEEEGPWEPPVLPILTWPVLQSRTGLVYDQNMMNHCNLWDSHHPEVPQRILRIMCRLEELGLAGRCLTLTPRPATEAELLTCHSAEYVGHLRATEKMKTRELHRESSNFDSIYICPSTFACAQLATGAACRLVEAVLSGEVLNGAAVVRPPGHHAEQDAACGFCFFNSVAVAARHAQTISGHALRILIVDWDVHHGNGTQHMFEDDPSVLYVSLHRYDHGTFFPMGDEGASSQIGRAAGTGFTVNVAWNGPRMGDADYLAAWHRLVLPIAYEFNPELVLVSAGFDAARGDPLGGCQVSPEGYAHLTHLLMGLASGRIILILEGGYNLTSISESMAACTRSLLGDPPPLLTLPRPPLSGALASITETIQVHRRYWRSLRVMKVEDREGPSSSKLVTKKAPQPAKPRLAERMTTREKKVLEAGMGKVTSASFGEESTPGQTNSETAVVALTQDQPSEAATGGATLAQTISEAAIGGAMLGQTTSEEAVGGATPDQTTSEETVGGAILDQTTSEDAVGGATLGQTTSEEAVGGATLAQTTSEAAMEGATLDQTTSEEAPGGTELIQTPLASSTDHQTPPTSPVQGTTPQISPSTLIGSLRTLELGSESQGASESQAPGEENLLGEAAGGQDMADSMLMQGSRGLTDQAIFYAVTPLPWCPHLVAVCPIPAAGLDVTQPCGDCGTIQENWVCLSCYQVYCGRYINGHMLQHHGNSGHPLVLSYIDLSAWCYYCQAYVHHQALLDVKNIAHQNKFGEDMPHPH
Summary of the method: (§4)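 Fluorogenic assay with the tetrapeptide RHKK(Ac) substrate (p53 residues 379–382) at 50 μM.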

[16] = molecular target: T3, Histone deacetylase 8 (Homo sapiens) (UniProt Q9BY41); assay: Inhibition of HDAC8 (unknown origin) using fluorogenic tetrapeptide RHK(Ac)K(Ac) substrate at <50 uM by fluorescence assay
T3 sequence (whole entry): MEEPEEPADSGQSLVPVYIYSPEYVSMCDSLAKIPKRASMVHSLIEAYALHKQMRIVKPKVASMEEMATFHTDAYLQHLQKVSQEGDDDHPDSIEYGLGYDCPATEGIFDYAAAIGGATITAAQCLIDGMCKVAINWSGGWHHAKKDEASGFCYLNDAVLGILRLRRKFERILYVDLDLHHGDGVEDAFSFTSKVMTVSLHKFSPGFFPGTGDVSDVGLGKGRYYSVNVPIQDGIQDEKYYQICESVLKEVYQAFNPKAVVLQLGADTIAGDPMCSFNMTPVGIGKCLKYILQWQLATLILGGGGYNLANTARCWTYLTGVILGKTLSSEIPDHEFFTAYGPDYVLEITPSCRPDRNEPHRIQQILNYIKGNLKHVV
Summary of the method: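 The HDAC8 assay used the diacetylated fluorogenic substrate RHK(Ac)K(Ac) at 50 μM.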

Histone deacetylase 2 = Histone deacetylase 2 (Homo sapiens, UniProt Q92769); assay: Inhibition of HDAC2 (unknown origin) using fluorogenic tetrapeptide RHKK(Ac) substrate at <50 uM by fluorescence assay; summary of the method: as §4
Histone deacetylase 3 = Histone deacetylase 3 (Homo sapiens, UniProt O15379); assay: Inhibition of HDAC3 (unknown origin) using fluorogenic tetrapeptide RHKK(Ac) substrate by fluorescence assay
Histone deacetylase 1 = Histone deacetylase 1 (Homo sapiens, UniProt Q13547); assay: Inhibition of HDAC1 (unknown origin) using fluorogenic tetrapeptide RHKK(Ac) substrate by fluorescence assay
[17] = molecular target: T4, Polyamine deacetylase HDAC10 (Homo sapiens, UniProt Q969S8); assay: Inhibition of HDAC10 (unknown origin) using fluorogenic tetrapeptide RHKK(Ac) substrate by fluorescence assay
T4 sequence (Q969S8 whole entry): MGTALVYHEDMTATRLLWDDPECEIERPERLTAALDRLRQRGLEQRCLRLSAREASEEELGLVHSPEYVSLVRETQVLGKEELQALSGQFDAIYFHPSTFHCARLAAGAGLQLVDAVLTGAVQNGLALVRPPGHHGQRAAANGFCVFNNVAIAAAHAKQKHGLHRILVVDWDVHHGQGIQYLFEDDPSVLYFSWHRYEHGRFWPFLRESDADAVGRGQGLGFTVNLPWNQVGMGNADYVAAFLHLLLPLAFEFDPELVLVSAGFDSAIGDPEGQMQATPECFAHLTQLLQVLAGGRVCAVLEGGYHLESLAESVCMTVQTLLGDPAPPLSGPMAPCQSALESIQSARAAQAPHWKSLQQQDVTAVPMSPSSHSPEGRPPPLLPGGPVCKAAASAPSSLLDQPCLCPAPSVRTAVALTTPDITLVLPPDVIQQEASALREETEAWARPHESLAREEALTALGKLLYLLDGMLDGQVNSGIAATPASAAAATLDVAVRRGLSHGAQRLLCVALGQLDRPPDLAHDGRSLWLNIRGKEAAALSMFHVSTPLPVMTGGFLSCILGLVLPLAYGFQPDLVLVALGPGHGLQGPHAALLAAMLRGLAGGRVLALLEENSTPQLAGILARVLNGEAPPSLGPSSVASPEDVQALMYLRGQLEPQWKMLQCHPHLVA

Histone deacetylase 3, sequence (O15379 whole entry): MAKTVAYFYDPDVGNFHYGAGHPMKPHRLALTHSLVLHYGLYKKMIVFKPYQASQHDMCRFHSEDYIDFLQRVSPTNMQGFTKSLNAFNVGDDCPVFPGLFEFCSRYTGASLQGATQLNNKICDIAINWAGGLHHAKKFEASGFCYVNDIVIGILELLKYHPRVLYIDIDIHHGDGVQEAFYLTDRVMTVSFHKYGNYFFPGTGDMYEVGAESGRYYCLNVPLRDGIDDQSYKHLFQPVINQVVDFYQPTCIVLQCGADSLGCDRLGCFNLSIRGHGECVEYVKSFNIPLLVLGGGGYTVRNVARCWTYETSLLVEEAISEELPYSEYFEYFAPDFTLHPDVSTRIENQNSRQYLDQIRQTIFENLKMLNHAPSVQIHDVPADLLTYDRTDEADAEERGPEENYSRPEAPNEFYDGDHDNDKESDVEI
Histone deacetylase 1, sequence (Q13547 whole entry): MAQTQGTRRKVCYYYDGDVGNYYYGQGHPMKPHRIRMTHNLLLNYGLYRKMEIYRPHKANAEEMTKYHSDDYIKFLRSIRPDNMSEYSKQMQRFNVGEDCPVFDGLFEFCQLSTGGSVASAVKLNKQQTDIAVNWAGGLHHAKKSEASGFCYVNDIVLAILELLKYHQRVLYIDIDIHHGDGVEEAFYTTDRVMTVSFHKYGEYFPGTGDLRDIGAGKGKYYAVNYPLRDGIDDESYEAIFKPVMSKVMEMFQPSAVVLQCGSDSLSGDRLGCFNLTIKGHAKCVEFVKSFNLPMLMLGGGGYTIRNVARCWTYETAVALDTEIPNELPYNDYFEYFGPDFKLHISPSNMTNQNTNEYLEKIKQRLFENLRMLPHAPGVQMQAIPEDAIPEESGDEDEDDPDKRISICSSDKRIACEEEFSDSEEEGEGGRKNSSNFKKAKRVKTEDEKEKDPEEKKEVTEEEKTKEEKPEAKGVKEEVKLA
Histone deacetylase 2, sequence (Q92769 whole entry): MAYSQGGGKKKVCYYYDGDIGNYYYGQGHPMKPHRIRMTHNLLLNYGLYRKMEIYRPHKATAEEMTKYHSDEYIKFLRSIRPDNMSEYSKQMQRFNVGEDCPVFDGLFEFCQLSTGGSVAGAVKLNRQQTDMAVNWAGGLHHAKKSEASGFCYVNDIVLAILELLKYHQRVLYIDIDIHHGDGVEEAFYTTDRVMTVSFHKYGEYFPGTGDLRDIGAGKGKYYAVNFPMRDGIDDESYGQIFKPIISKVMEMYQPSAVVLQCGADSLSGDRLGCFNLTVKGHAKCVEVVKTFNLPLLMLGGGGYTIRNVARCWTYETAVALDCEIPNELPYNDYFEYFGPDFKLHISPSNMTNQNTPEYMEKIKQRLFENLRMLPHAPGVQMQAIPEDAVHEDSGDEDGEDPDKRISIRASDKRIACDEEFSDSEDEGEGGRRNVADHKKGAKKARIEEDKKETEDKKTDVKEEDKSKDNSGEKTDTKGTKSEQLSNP

CC(=O)SCCCCC[C@H](NC(=O)[C@H]1CCC(=O)N1)C(=O)Nc1ccccc1
IC50 (Histone deacetylase [1]): 5 nM
half-life at 5 µM [2]: 2.7 min
IC50 (Histone deacetylase [3]): 0.2 µM
IC50 [4]: 75 nM
inhibition in vivo at 60 mg/kg [5]: 62%
Activity (Mus musculus [6]): 1%
Ratio [7]: 4.2
Ratio [8]: 6.9
Activity (Mus musculus [9]): 7%
solubility [10]: > 10000 µg/mL
inhibition in vivo at 60 mg/kg (A2780): 89%
hepatocyte CLint at 5 µM [11]: 252 µL/min/1e6 cells
IC50 (NCI-H460): 70 nM

O=C(CCCCCCC(=O)Nc1ccccc1)NO [VORINOSTAT]
Activity (Mus musculus [12]): 4%
half-life at 5 µM [2]: 47.5 min
Stability [13]: Stable
hepatocyte CLint at 5 µM [11]: 14.7 µL/min/1e6 cells
Stability [14]: Stable

O=C(CCCCCCS)N1CCc2ccccc2C1
IC50 (Histone deacetylase 11): 949 nM
inhibition [15]: inactive
inhibition [16]: inactive
inhibition (Histone deacetylase 2): inactive
IC50 (Histone deacetylase 3): 35.8 µM
IC50 (Histone deacetylase 1): 1750 nM
IC50 [17]: 2930 nM
